ChEMBL document CHEMBL5247578, “Effective synthesis of benzimidazoles-imidazo[1,2-a]pyrazine conjugates: A comparative study of mono-and bis-benzimidazoles for antitumor activity” (Eur J Med Chem, 2019)

How the values were obtained:
HL-60 [1] = experiment: Growth inhibition against human HL-60 cells incubated for 48 hrs by sulforhodamine B assay; format: functional
LOX IMVI = experiment: Antiproliferative activity against human LOX IMVI cells assessed as cell growth at 0.00001 M incubated for 48 hrs by SRB assay relative to control; format: functional; conditions: read-out: Activity
KM12 = experiment: Antiproliferative activity against human KM12 cells assessed as cell growth at 0.00001 M incubated for 48 hrs by SRB assay relative to control; format: functional; conditions: read-out: Activity
NCI-H23 = experiment: Antiproliferative activity against human NCI-H23 cells assessed as cell growth inhibition by measuring lethal concentration incubated for 48 hrs by sulforhodamine B assay; format: functional; conditions: read-out: LC50 (the source's name)
T47D [2] = experiment: Antiproliferative activity against human T47D cells assessed as cell growth at 0.00000001 M incubated for 48 hrs by SRB assay relative to control; format: functional; conditions: dose 10 nM, read-out: Activity
RXF 393 = experiment: Antiproliferative activity against human RXF 393 cells assessed as cell growth at 0.000001 M incubated for 48 hrs by SRB assay relative to control; format: functional; conditions: read-out: Activity
MCF7 = experiment: Antiproliferative activity against human MCF7 cells assessed as cell growth at 0.00000001 M incubated for 48 hrs by SRB assay relative to control; format: functional; conditions: dose 10 nM, read-out: Activity
MOLT-4 [3] = experiment: Growth inhibition against human MOLT-4 cells incubated for 48 hrs by sulforhodamine B assay; format: functional
MOLT-4 [4] = experiment: Growth inhibition against human MOLT-4 cells assessed as total growth inhibitory concentration incubated for 48 hrs by sulforhodamine B assay; format: functional
Calf thymus DNA = experiment: Binding affinity to calf thymus DNA assessed as binding constant at temperature of 298 K by Stern-Volmer quenching plot based fluorescence spectroscopic method; format: nucleic-acid assay; conditions: Bos taurus
SF-268 [5] = experiment: Growth inhibition against human SF-268 cells assessed as total growth inhibitory concentration incubated for 48 hrs by sulforhodamine B assay; format: functional
MDA-MB-468 [6] = experiment: Antiproliferative activity against human MDA-MB-468 cells assessed as cell growth at 0.0001 M incubated for 48 hrs by SRB assay relative to control; format: functional; conditions: read-out: Activity
U-251 = experiment: Growth inhibition against human U-251 cells incubated for 48 hrs by sulforhodamine B assay; format: functional
SR = experiment: Antiproliferative activity against human SR cells assessed as cell growth inhibition by measuring lethal concentration incubated for 48 hrs by sulforhodamine B assay; format: functional; conditions: read-out: LC50 (the source's name)
Method in brief: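 NCI-60 five-dose screen (10^-4 to 10^-8 M, 10-fold dilutions; DMSO stocks). Cells in RPMI 1640 with 5% FBS and 2 mM L-glutamine, preincubated 24 h, then exposed 48 h at 37 °C, 5% CO2. Fixed with cold TCA, stained with 0.4% SRB, absorbance read at 515 nm. Time-zero plates used as reference. LC50 taken from [(Ti-Tz)/Tz]×100 […].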

SF-539 = experiment: Growth inhibition against human SF-539 cells incubated for 48 hrs by sulforhodamine B assay; format: functional
BT-549 = experiment: Antiproliferative activity against human BT-549 cells assessed as cell growth at 0.00001 M incubated for 48 hrs by SRB assay relative to control; format: functional; conditions: read-out: Activity
Method in brief: (§1)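 NCI-60 five-dose screen over 10^-4–10^-8 M (10-fold dilutions). Cells grown in RPMI 1640 with 5% FBS and 2 mM L-glutamine, seeded at 5,000–40,000 cells/well and preincubated 24 h. Drug from DMSO stock, 48 h at 37 °C, 5% CO2. Adherent cells TCA-fixed and stained with 0.4% SRB; A515 read. Percent growth = (Ti−Tz)/(C−Tz)×100, or (Ti−Tz)/Tz×100 when Ti<Tz.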

M14 [7] = experiment: Antiproliferative activity against human M14 cells assessed as cell growth at 0.0001 M incubated for 48 hrs by SRB assay relative to control; format: functional; conditions: read-out: Activity
OVCAR-4 = experiment: Antiproliferative activity against human OVCAR-4 cells assessed as cell growth at 0.0000001 M incubated for 48 hrs by SRB assay relative to control; format: functional; conditions: dose 100 nM, read-out: Activity
SNB-19 = experiment: Antiproliferative activity against human SNB-19 cells assessed as cell growth at 0.000001 M incubated for 48 hrs by SRB assay relative to control; format: functional; conditions: read-out: Activity
SK-MEL-2 = experiment: Antiproliferative activity against human SK-MEL-2 cells assessed as cell growth inhibition by measuring lethal concentration incubated for 48 hrs by sulforhodamine B assay; format: functional; conditions: read-out: LC50 (the source's name)
A549 = experiment: Antiproliferative activity against human A549 cells assessed as cell growth at 0.0000001 M incubated for 48 hrs by SRB assay relative to control; format: functional; conditions: dose 100 nM, read-out: Activity; method in brief: as §1
MDA-MB-468 [8] = experiment: Growth inhibition against human MDA-MB-468 cells assessed as total growth inhibitory concentration incubated for 48 hrs by sulforhodamine B assay; format: functional
UACC-257 = experiment: Antiproliferative activity against human UACC-257 cells assessed as cell growth at 0.00001 M incubated for 48 hrs by SRB assay relative to control; format: functional; conditions: read-out: Activity
M14 [9] = experiment: Antiproliferative activity against human M14 cells assessed as cell growth inhibition by measuring lethal concentration incubated for 48 hrs by sulforhodamine B assay; format: functional; conditions: read-out: LC50 (the source's name)
HOP-92 = experiment: Antiproliferative activity against human HOP-92 cells assessed as cell growth at 0.00000001 M incubated for 48 hrs by SRB assay relative to control; format: functional; conditions: dose 10 nM, read-out: Activity
Method in brief: (§2)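 NCI-60 five-dose screen (10^-4 to 10^-8 M). Cells grown in RPMI 1640 with 5% FBS and 2 mM L-glutamine, plated at 5,000-40,000 cells/well and preincubated 24 h. Drug given from DMSO stock, then 48 h at 37 °C, 5% CO2. For adherent lines, cells fixed with cold TCA, SRB-stained and read at 515 nm. Percent growth taken against time-zero and untreated control.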

SK-OV-3 = experiment: Antiproliferative activity against human SK-OV-3 cells assessed as cell growth at 0.000001 M incubated for 48 hrs by SRB assay relative to control; format: functional; conditions: read-out: Activity
SF-268 [10] = experiment: Antiproliferative activity against human SF-268 cells assessed as cell growth at 0.00001 M incubated for 48 hrs by SRB assay relative to control; format: functional; conditions: read-out: Activity
T47D [11] = experiment: Antiproliferative activity against human T47D cells assessed as cell growth at 0.0000001 M incubated for 48 hrs by SRB assay relative to control; format: functional; conditions: dose 100 nM, read-out: Activity
PC-3 [12] = experiment: Growth inhibition against human PC-3 cells incubated for 48 hrs by sulforhodamine B assay; format: functional
HCC 2998 = experiment: Antiproliferative activity against human HCC 2998 cells assessed as cell growth at 0.0001 M incubated for 48 hrs by SRB assay relative to control; format: functional; conditions: read-out: Activity; method in brief: as §2
HL-60 [13] = experiment: Antiproliferative activity against human HL-60 cells assessed as cell growth at 0.00000001 M incubated for 48 hrs by SRB assay relative to control; format: functional; conditions: dose 10 nM, read-out: Activity; method in brief: as §2
NCI-H522 = experiment: Antiproliferative activity against human NCI-H522 cells assessed as cell growth inhibition by measuring lethal concentration incubated for 48 hrs by sulforhodamine B assay; format: functional; conditions: read-out: LC50 (the source's name)
IGROV-1 = experiment: Antiproliferative activity against human IGROV-1 cells assessed as cell growth inhibition by measuring lethal concentration incubated for 48 hrs by sulforhodamine B assay; format: functional; conditions: read-out: LC50 (the source's name)
PC-3 [14] = experiment: Antiproliferative activity against human PC-3 cells assessed as cell growth at 0.00001 M incubated for 48 hrs by SRB assay relative to control; format: functional; conditions: read-out: Activity

Compound	GI50 (HL-60 [1])	growth at 10 µM (LOX IMVI)	growth at 10 µM (KM12)	CC50 (NCI-H23)	growth at 0.01 µM (T47D [2])	growth at 1 µM (RXF 393)	growth at 0.01 µM (MCF7)	GI50 (MOLT-4 [3])	TGI (MOLT-4 [4])	Kb (Calf thymus DNA)	TGI (SF-268 [5])	growth at 100 µM (MDA-MB-468 [6])	GI50 (U-251)	CC50 (SR)	GI50 (SF-539)	growth at 10 µM (BT-549)	growth at 100 µM (M14 [7])	growth at 0.1 µM (OVCAR-4)	growth at 1 µM (SNB-19)	CC50 (SK-MEL-2)	other results
c1ccc(Cn2cnc3ccc(-c4nc(-c5ccc6c(c5)ncn6C5CCCCC5)cn5ccnc45)cc32)cc1	2880 nM	-90%	-41%	1330 nM	86%	62%	86%	1670 nM	> 100 µM	9.58 10^4/M	> 100 µM	-7%	1990 nM	> 100 µM	1060 nM	-82%	6%	98%	93%	> 100 µM	growth at 0.1 µM (A549): 109%; TGI (MDA-MB-468 [8]): 4.43 µM; growth at 10 µM (UACC-257): -64%; CC50 (M14 [9]): > 100 µM; growth at 0.01 µM (HOP-92): 88%; growth at 1 µM (SK-OV-3): 100%; growth at 10 µM (SF-268 [10]): 2%; growth at 0.1 µM (T47D [11]): 95%; GI50 (PC-3 [12]): 1970 nM; growth at 100 µM (HCC 2998): -89%; growth at 0.01 µM (HL-60 [13]): 104%; CC50 (NCI-H522): > 100 µM; CC50 (IGROV-1): > 100 µM; growth at 10 µM (PC-3 [14]): -10%
COc1ccc(-c2cn3ccnc3c(-c3ccc4ncn(C5CCCCC5)c4c3)n2)cc1	1060 nM	17%	5%	> 100000 nM	85%	57%	88%	2660 nM	> 100 µM	36.5 10^4/M	> 100 µM	10%	2220 nM	> 100 µM	569 nM	-18%	8%	96%	45%	> 100 µM	growth at 0.1 µM (A549): 103%; TGI (MDA-MB-468 [8]): > 100 µM; growth at 10 µM (UACC-257): 60%; CC50 (M14 [9]): > 100 µM; growth at 0.01 µM (HOP-92): 96%; growth at 1 µM (SK-OV-3): 34%; growth at 10 µM (SF-268 [10]): 25%; growth at 0.1 µM (T47D [11]): 86%; GI50 (PC-3 [12]): 621 nM; growth at 100 µM (HCC 2998): 20%; growth at 0.01 µM (HL-60 [13]): 97%; CC50 (NCI-H522): > 100 µM; CC50 (IGROV-1): > 100 µM; growth at 10 µM (PC-3 [14]): 5%
